From ChEMBL document CHEMBL1806488, “Design, synthesis and biological evaluation of 2'-deoxy-2',2'-difluoro-5-halouridine phosphoramidate ProTides” (Bioorg Med Chem, 2011) come the findings set out here.

Data set [1] is described as follows: Cytotoxicity against cat CRFK cells by colorimetric formazan-based MTS assay. Type of data set: cell-based, Felis catus. The settings on record: crfk. A general note: Tetrazolium dyes change colour on reduction, which living cells bring about.
The test system of data set [2] is Human alphaherpesvirus 3. Description: Antiviral activity against thymidine kinase-deficient Varicella-zoster virus YS/R infected in human HEL cells assessed as reduction in the virus plaque formation. It is filed as functional, organism-based. The settings on record: Human alphaherpesvirus 3, YS/R.
The test system of data set [3] is Human alphaherpesvirus 3. Description: Antiviral activity against thymidine kinase-deficient Varicella-zoster virus 07-1 infected in human HEL cells assessed as reduction in the virus plaque formation. The settings on record: Human alphaherpesvirus 3, 07-1, HEL. It is filed as functional, organism-based.
Data set [4] deals with T1, Thymidine kinase (Human alphaherpesvirus 1, UniProt Q9QNF7).
T1 sequence (Q9QNF7 whole entry): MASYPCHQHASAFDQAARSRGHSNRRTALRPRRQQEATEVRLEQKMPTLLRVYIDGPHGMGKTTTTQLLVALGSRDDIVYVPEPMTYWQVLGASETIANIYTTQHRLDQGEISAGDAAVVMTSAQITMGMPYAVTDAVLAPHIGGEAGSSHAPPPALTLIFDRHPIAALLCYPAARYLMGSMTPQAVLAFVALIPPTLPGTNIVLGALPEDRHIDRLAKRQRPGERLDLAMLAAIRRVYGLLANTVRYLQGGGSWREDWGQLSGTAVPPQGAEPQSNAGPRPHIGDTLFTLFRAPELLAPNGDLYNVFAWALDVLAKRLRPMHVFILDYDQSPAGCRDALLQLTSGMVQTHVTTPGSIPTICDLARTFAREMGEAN
Description: Inhibition of Herpes simplex virus-1 thymidine kinase-mediated phosphorylation of [methyl-3H]dThd at 1 uM after 30 mins by scintillation counting.

In the next data set the test system is Felid alphaherpesvirus 1. Description: Antiviral activity against Feline herpesvirus infected in cat CRFK cells assessed as inhibition of virus-induced cytopathic effect after 4 days by microscopic analysis. Type of data set: functional, organism-based. The settings on record: Felid alphaherpesvirus 1, CRFK, 96 h. A digest of the protocol:
(§1)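 Confluent monolayers (CRFK for feline herpes virus; HEL for HSV-2 G) were inoculated with 100 CCID50 of virus in the presence of compound at 200, 40, 8, … μM. Cytopathicity was scored once it was complete in untreated infected controls.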

The test system of data set [5] is Human alphaherpesvirus 3. Description: Antiviral activity against Varicella-zoster virus OKA expressing thymidine kinase infected in human HEL cells assessed as reduction in the virus plaque formation. Type of data set: functional, cell-based. The settings on record: Human alphaherpesvirus 3, strain Oka vaccine.
A short description of data set [6]: Cytotoxicity against human HEL cells assessed as alteration of normal cell morphology by microscopic analysis. Type of data set: cell-based. Put shortly:
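Uninfected HEL cells were examined under the microscope. The minimum cytotoxic concentration is the lowest concentration causing a detectable alteration of normal cell morphology.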

Data set [7] can be described thus: Inhibition of Varicella-zoster virus thymidine kinase-mediated phosphorylation of [methyl-3H]dThd at 1 uM after 30 mins by scintillation counting. Also on record: species or system Human alphaherpesvirus 3.
The test system of data set [8] is Human alphaherpesvirus 1. Description: Antiviral activity against acyclovir-resistant TK-deficient Herpes simplex virus-1 KOS infected in human HEL cells assessed as inhibition of virus-induced cytopathic effect after 4 days by microscopic analysis. Type of data set: functional, organism-based. The settings on record: Human alphaherpesvirus 1, KOS, 96 h. In general terms: Damage to the host cells serves as the signal in cytopathic effect assays.

Data set [9] deals with Human betaherpesvirus 5. Description: Antiviral activity against Human cytomegalovirus Davis infected in human HEL cells assessed as reduction in the virus plaque formation. It is filed as functional, organism-based. The settings on record: Human betaherpesvirus 5, Davis. A digest of the protocol:
(§2)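 HEL cells were infected with 100 PFU of HCMV (AD-169 or Davis) in the presence of compound.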

The subject of a further data set is L1210. Description: Antiproliferation activity against mouse L1210 cells after 2 days by coulter counter. The settings on record: L1210, 48 h. Type of data set: cell-based. Put shortly: (§3)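 L1210, FM3A, CEM or HeLa cells at 300,000–500,000 cells/mL were mixed 1:1 with compound dilutions. Incubation at 37 °C lasted 2 days (L1210, FM3A) or 3 days (CEM, HeLa), after which cells were counted with a Coulter counter.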

A further data set has as its system Human alphaherpesvirus 2. Description: Antiviral activity against Herpes simplex virus-2 G infected in human HEL cells assessed as inhibition of virus-induced cytopathic effect after 4 days by microscopic analysis. Type of data set: functional, organism-based. The settings on record: Human alphaherpesvirus 2, strain G, 96 h. Put shortly: as §1
The test system of a further data set is Vaccinia virus. Description: Antiviral activity against Vaccinia virus infected in human HEL cells assessed as inhibition of virus-induced cytopathic effect after 4 days by microscopic analysis. The settings on record: Orthopoxvirus vaccinia, 96 h. It is filed as functional, organism-based.
In another data set the test system is FM3A. Description: Antiproliferation activity against mouse FM3A cells after 2 days by coulter counter. Type of data set: cell-based. The settings on record: 48 h. Put shortly:
as §3

The subject of another data set is HEL. Description: Cytotoxicity against human HEL cells by colorimetric formazan-based MTS assay. It is filed as cell-based.
Data set [10] relates to Human alphaherpesvirus 3. Description: Antiviral activity against Varicella-zoster virus YS expressing thymidine kinase infected in human HEL cells assessed as reduction in the virus plaque formation. Type of data set: functional, organism-based. The settings on record: Human alphaherpesvirus 3, YS.
The target of data set [11] is T2, Thymidine kinase (Feline herpesvirus 1, UniProt P13159).
T2 sequence (P13159 whole entry): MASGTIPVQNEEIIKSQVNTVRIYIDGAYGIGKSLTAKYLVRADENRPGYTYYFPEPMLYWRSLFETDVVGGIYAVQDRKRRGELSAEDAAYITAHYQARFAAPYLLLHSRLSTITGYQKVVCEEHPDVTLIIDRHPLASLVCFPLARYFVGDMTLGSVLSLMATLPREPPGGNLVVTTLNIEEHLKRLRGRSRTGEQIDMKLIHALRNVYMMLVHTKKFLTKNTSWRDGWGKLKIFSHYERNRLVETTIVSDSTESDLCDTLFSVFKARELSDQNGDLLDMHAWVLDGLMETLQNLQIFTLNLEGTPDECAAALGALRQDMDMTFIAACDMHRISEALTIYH
Description: Inhibition of Feline herpesvirus thymidine kinase assessed as phosphorylation of 1 uM [methyl-3H]dThd after 30 mins by scintillation counting. Further details: species or system Felid alphaherpesvirus 1.

Data set [12] concerns Human alphaherpesvirus 1. Description: Antiviral activity against Herpes simplex virus 1 KOS infected in human HEL cells assessed as inhibition of virus-induced cytopathic effect after 4 days by microscopic analysis. The settings on record: Human alphaherpesvirus 1, KOS, 96 h. It is filed as functional, organism-based.
Data set [13] relates to Human betaherpesvirus 5. Description: Antiviral activity against Human cytomegalovirus AD-169 infected in human HEL cells assessed as reduction in the virus plaque formation. Type of data set: functional, organism-based. The settings on record: Human betaherpesvirus 5, AD169, HEL. A digest of the protocol: as §2
The subject of the next data set is CCRF-CEM. Description: Antiproliferation activity against human CEM cells after 3 days by coulter counter. Type of data set: cell-based. The settings on record: 72 h. Put shortly: as §3
A further data set concerns HeLa. Description: Antiproliferation activity against human HeLa cells after 3 days by coulter counter. Type of data set: cell-based. The settings on record: 72 h. Put shortly: as §3

Bounds are passed on as bounds.

As for `O=c1[nH]c(=O)n([C@@H]2O[C@H](CO)[C@@H](O)C2(F)F)cc1I`, the CC50 (in data set [1]; with HEL) was more than 100 µM in each case. Further, the EC50 in the data set with Human alphaherpesvirus 3 [2] is more than 50 µM; in the data set with Human alphaherpesvirus 3 [3] it was more than 50 µM; with Felid alphaherpesvirus 1, 1.2 µM; in the data set with Human alphaherpesvirus 3 [5] it was 9.1 µM; in the data set with Human alphaherpesvirus 1 [8], 20 µM; with Human betaherpesvirus 5 [9] it was more than 50 µM. Also, the EC50 is 64 µM with Human alphaherpesvirus 2; more than 100 µM in the data set on Vaccinia virus; 13 µM with Human alphaherpesvirus 3 [10]; 16 µM with Human alphaherpesvirus 1 [12]; more than 50 µM with Human betaherpesvirus 5 [13]. The IC50 on Thymidine kinase [4] worked out at 3.5 µM; in data set [7] it was 19 µM; with L1210, 302 µM; in the data set on FM3A, 409 µM; at Thymidine kinase [11] it was 38 µM; in the data set with CCRF-CEM, 154 µM. This compound had an IC50 with HeLa of 230 µM. Further, in data set [6], the MCC was more than 50 µM.
`O=c1[nH]c(=O)n([C@@H]2O[C@H](CO)[C@@H](O)C2(F)F)cc1Cl`: the CC50 (in [1]; with HEL) was more than 100 µM throughout. Further, the EC50 was more than 50 µM in the data set with Human alphaherpesvirus 3 [2]; more than 50 µM with Human alphaherpesvirus 3 [3]; 13 µM with Felid alphaherpesvirus 1; not below 50 µM with Human alphaherpesvirus 3 [5]; 78 µM with Human alphaherpesvirus 1 [8]; more than 50 µM with Human betaherpesvirus 5 [9]. The EC50 in the data set on Human alphaherpesvirus 2 is not below 100 µM; with Vaccinia virus it was more than 100 µM; in the data set on Human alphaherpesvirus 3 [10], more than 50 µM; in the data set on Human alphaherpesvirus 1 [12] it was 33 µM; in the data set on Human betaherpesvirus 5 [13] it was more than 50 µM. In addition, the IC50 at Thymidine kinase [4] is 22 µM; in data set [7] it was 35 µM; in the data set on L1210, more than 500 µM; in the data set on FM3A it was more than 500 µM; at Thymidine kinase [11] it was 93 µM; with CCRF-CEM, more than 500 µM. In addition, the IC50 in the data set with HeLa was not below 500 µM. Further, the MCC in [6] is more than 50 µM.
For `Cc1cn([C@@H]2O[C@H](CO)[C@@H](O)C2(F)F)c(=O)[nH]c1=O`, the results for the CC50 (in data set [1]; in the data set on HEL) were more than 100 µM and 100 µM, respectively. The concentration for a half-maximal effect (EC50) was more than 50 µM in the data set with Human alphaherpesvirus 3 [2]; more than 50 µM with Human alphaherpesvirus 3 [3]; more than 100 µM in the data set with Felid alphaherpesvirus 1; 5.8 µM with Human alphaherpesvirus 3 [5]; 20 µM with Human alphaherpesvirus 1 [8]; more than 50 µM in the data set with Human betaherpesvirus 5 [9]. In addition, the EC50 is 39 µM with Human alphaherpesvirus 2; not below 100 µM in the data set on Vaccinia virus; 10 µM with Human alphaherpesvirus 3 [10]; 12 µM with Human alphaherpesvirus 1 [12]; more than 50 µM in the data set with Human betaherpesvirus 5 [13]. For the same compound, the IC50 was 2.8 µM on Thymidine kinase [4]; 21 µM in data set [7]; more than 500 µM in the data set with L1210; more than 500 µM with FM3A; 85 µM on Thymidine kinase [11]; more than 500 µM in the data set with CCRF-CEM. Besides, in the data set on HeLa, the IC50 was more than 500 µM. Besides, in [6], the MCC is more than 50 µM.

The CC50 is the concentration at which the toxic effect on the cells reaches its halfway point. A high value points to lower toxicity to the cells. One may read the EC50 as the concentration needed to bring the measured effect to its halfway point. For orientation: IC50 means the point on the concentration scale where inhibition reaches its midpoint.
